Source: PubChem (several laboratories)
Hits are enriched below; roughly 1.7% of the tested compounds scored in any of these assays.
IMP-1 inh: inhibitors of Pseudomonas aeruginosa IMP-1 metallo-beta-lactamase; 290,000 tested, 0.45% active; purified IMP-1, nitrocefin hydrolysis, epi-absorbance fluorescence; inhibition, % at 5.6 µM;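 active means inhibition above the mean plus 3 SD of all compounds in the same screening run, cut at about 4.5% in these data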;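 further: 0% = IMP-1 with DMSO and 100% = DMSO wells lacking enzyme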
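System – purified recombinant IMP-1 beta-lactamase · Input – IMP-1 dispensed at 0.2 nM · Timing – 15 min preincubation plus 25 min reaction at 25 °C · Signal – Epi-absorbance fluorescence, 480 nm excitation, 530 nm emission · Measure – percent IMP-1 inhibition derived from blank-referenced optical density · Controls – Enzyme-plus-DMSO low control, enzyme-free DMSO high control · Replication – singlicate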
VIM-2 inhibitor: blocks Pseudomonas aeruginosa VIM-2 metallo-beta-lactamase | purified VIM-2, nitrocefin hydrolysis, epi-absorbance fluorescence | inhibition, % at 5.6 µM | 290,000 tested, 0.89% active;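 active means inhibition above the mean of all tested compounds plus 3 SD, cutoff set per screening run, cut at about 7.5% in these data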;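 further: red hydrolysis product quenches plate fluorescence so inhibitors raise well fluorescence; 0% = enzyme with DMSO and 100% = DMSO without enzyme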
PolyA inh: yeast polyadenylation inhibition; AID 1875; S. cerevisiae SKY197-pL101 polyadenylation reporter, beta-gal luminescence; efflux-impaired pdr1/pdr3 knockout yeast; score 100 = 6 SD above DMSO; activity score, % at 12 µM; 300,000 tested, 0.02% active;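 active means lowest replicate activity score at least 50, where 100 means six control SD above control mean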;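 further: yeast exposed to compound for 9 h at 30 °C; higher score means more reporter readthrough which indicates perturbed polyadenylation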
procasp3 activ: activators of human procaspase-3; activation, % at 8.5 µM; 330,000 tested, 0.11% active; AID 463141; recombinant procaspase-3 D3A, Ac-DEVD-pNA absorbance 405 nm;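 active means activation above the mean of all tested compounds plus 3 SD, cut at about 21% in these data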;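 further: 0% = DMSO alone and 100% = DMSO wells spiked with extra 5 µM PC-3 D3A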
Target sequence (P42574 whole entry D9A/D28A/D175A): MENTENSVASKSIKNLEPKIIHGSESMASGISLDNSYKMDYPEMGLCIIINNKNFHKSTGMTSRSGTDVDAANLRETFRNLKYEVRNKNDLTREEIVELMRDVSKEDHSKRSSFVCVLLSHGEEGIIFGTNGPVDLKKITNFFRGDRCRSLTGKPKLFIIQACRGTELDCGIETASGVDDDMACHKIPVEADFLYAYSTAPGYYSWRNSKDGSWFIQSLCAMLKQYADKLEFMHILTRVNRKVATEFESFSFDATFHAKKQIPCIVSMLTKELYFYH
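assay system = Procaspase-3 D3A mutant | signal = absorbance at 405 nm, 0 and 120 min | times = 1 h preincubation plus 2 h reaction at 25 °C | repeats = single replicate | read-out = % activation between DMSO and enzyme-spiked controls | medium = Zinc-free HEPES saline buffer with Triton X-100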
Neddyl block: inhibitors of human cullin neddylation; TR-FRET cullin neddylation, biochemical; calls only at 25 µM; 360,000 tested, 0.58% active; in the data active means inhibition above about 36%
proCasp7 act: activates human procaspase-7, counter-screen for procaspase-3 activators; 330,000 tested, 0.093% active; recombinant procaspase-7, Ac-DEVD-pNA absorbance 405 nm; D23A/D198A/D206A triple mutant, cannot self-cleave; scale: DMSO 0, 5 µM enzyme 100; activation, % at 8.5 µM; P55210;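 active means percent activation above the screen-wide mean plus 3 SD, cut at about 25% in these data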
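signal = Epi-absorbance of released pNA at 405 nm, two timepoints | assay system = Uncleavable procaspase-7 mutant enzyme | reagent = Ac-DEVD-pNA substrate, 400 µM as added | times = 1 h enzyme–compound preincubation and 2 h substrate reaction, both 25 °C | benchmarks = low DMSO alone, high DMSO plus 5 µM PC-7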
VIM-2 confirm: VIM-2 inhibition, confirmation assay | purified VIM-2 enzyme, nitrocefin absorbance | 200 tested, 73% active | AID 1860 | shares compounds with IMP-1 inh | inhibition, % at 5.6 µM; in the data active means inhibition above about 8%;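 further: 0% = enzyme with vehicle and 100% = no enzyme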
TEM-1 counter: blocks E. coli TEM-1 beta-lactamase, VIM-2 IMP-1 counter-screen; shares compounds with IMP-1 inh; nitrocefin absorbance inhibition; inhibition, % at 5.6 µM; 200 tested, 50% active; AID 2184; in the data active means inhibition above about 0.66%
Target sequence (P62593 whole entry, looked up): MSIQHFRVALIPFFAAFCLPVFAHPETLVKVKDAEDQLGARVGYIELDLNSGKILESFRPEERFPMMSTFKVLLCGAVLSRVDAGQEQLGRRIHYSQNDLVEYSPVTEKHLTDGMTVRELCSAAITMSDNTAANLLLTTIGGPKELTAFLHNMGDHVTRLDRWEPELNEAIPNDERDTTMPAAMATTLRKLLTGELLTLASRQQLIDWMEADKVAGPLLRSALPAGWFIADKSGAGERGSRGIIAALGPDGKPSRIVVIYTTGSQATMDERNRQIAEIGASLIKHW
IMP-1 inh conf: confirmation of P. aeruginosa IMP-1 metallo-beta-lactamase inhibitors | 200 tested, 60% active | shares compounds with IMP-1 inh | purified IMP-1 enzyme, absorbance substrate hydrolysis | inhibition, % at 5.6 µM | AID 2189; in the data active means inhibition above about 4.9%;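 further: 0% = enzyme with vehicle and 100% = vehicle without enzyme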
proCasp7 act trip: activates human procaspase-7, counter-screen for procaspase-3 activators; shares compounds with procasp3 activ; recombinant procaspase-7, Ac-DEVD-pNA absorbance; asp23/198/206-to-Ala mutant, cannot self-cleave; 210 tested, under 10 active; activation, % at 8.5 µM;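 active means mean activation above a set limit taken from an earlier procaspase-7 screen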;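 further: 0% = DMSO wells and 100% = DMSO plus 5 µM procaspase-7 enzyme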
proCasp3 confirm: procaspase-3 (human) activation, confirmed; recombinant PC-3 D3A, Ac-DEVD-pNA absorbance 405 nm; 100% is higher-enzyme control; activation, % at 8.5 µM; 210 tested, 10% active; AID 488954; shares compounds with procasp3 activ;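 active means mean activation above a set limit carried over from the earlier primary screen, cut at about 22% in these data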
* = called active by the depositor; i = inactive; x = no result shown; + = active, no number.

SMILES	IMP-1 inh	VIM-2 inhibitor	PolyA inh	procasp3 activ	Neddyl block	proCasp7 act	proCasp7 act trip	proCasp3 confirm	others
COc1ccc(Cl)cc1C(=O)Nc1cccc(-c2ccc3nncn3n2)c1	23*	26*	-14	-8	i	7	x	x	VIM-2 confirm=34*;TEM-1 counter=3.0*;IMP-1 inh conf=11*
CCN(CC)c1ccc(/C=N/NC(=S)NCc2ccco2)cc1	-2	-1	-9	27*	x	14	2	31*
COc1cccc(OC)c1C(=O)Nc1sc2c(c1C(N)=O)CCN(Cc1ccccc1)C2	1	2	6	-4	i	2	x	x
Cc1ccc2cc(C#N)c(NCCNC(=O)C3CC3)nc2c1C	-1	-1	-4	23*	x	21	-23	-13
Cc1cc(NC(=O)COC(=O)c2ccc(OC(F)(F)F)cc2)no1	x	x	x	7	i	7	x	x
O=c1[nH]c(N/N=C\c2ccc(F)cc2)nc2ccccc12	-2	-2	-54	30*	i	22	1	-1
Cc1cc2nc3c(=O)[nH]c(=O)[nH]c3nc2c([N+](=O)[O-])c1N	12*	12*	x	x	i	x	x	x	VIM-2 confirm=11*;TEM-1 counter=20*;IMP-1 inh conf=4
Cc1nnc(N(C)C(=O)c2cnccn2)s1	-2	-3	5	3	i	11	x	x
COc1ccccc1N1N=C(C(=O)c2ccccc2)C2C(=O)N(c3ccc(Br)cc3)C(=O)C21 (stereo unspecified)	-3	0	15	5	i	9	x	x
CCOC(=O)/C(=C\C=C1/Sc2ccccc2N1CC)C(C)=O	7.8*	8.5*	-28	-23	i	-26	x	x	VIM-2 confirm=7;TEM-1 counter=0.7*;IMP-1 inh conf=4
CCOC(=O)C1(CCCc2ccccc2)CCN(C(=O)c2cc(C)nn2CC)CC1	-3	-1	6	23*	i	-11	3	5
O=C(N/N=C/c1ccc(O)cc1O)c1ccc(CN2C(=O)c3cccc4cccc2c34)cc1	-3	-4	0	23*	x	24	12	21
COc1ccccc1NC(=O)CN1CCCCCC1	0	1	17	12	i	6	x	x
CC(C)c1c(C(=O)N/N=C/c2ccc(OCc3ccccc3)cc2)nnn1-c1nonc1N	-2	-1	4	4	x	-2	x	x
CCCCCOc1ccc(NC2=CC(=O)CCC2)cc1	-2	2	8	24*	i	21	0	4
CCOC(=O)Cn1nc(C)c(NC(=O)COc2ccccc2[N+](=O)[O-])c1C	-1	-2	5	1	i	9	x	x
COc1ccc(-c2nc3ccc(N4CCCC4)cc3c(=O)[nH]2)cc1OC	-3	-1	1	31*	x	-5	-20	-10
CCC(NC(=O)c1ccc([N+](=O)[O-])cc1[N+](=O)[O-])c1ccccc1 (stereo unspecified)	-2	-1	10	-4	i	-6	x	x
CCCc1nn(C)c2c(=O)[nH]c(-c3cc(S(=O)(=O)Nc4ccc(NC(C)=O)cc4)ccc3OCC)nc12	0	-1	17	5	i	-4	x	x
CCc1cc2c(CN(C)Cc3ccccc3F)cc(=O)oc2cc1O	-4	-4	9	46*	x	21	-22	-16
Cc1sc2ncnc(SCC(=O)Nc3ccc(S(=O)(=O)N4CCOCC4)cc3)c2c1C	x	x	x	23*	i	4	0	2
COc1ccccc1NC(=O)C(=O)c1cn(CC(=O)N2CCOCC2)c2ccccc12	-1	-4	-1	22*	i	2	3	3
Cc1cc(Nc2ccc(O)cc2)n2c(nc3ccccc32)c1C#N	-2	0	-6	-2	i	-16	x	x
Cn1cc(/C=C/c2cc[n+](C)cc2)c2cc(Cl)ccc21	5.8*	13*	-4	0	i	-4	x	x	VIM-2 confirm=22*;TEM-1 counter=2.8*;IMP-1 inh conf=4
N=c1oc2ccccc2cc1-c1nc(-c2ccccc2)cs1	-3	-3	-19	43*	i	21	-21	-15
SMILES	IMP-1 inh	VIM-2 inhibitor	PolyA inh	procasp3 activ	Neddyl block	proCasp7 act	proCasp7 act trip	proCasp3 confirm	others
CCOC(=O)COc1nc(-c2ccco2)cc(-c2ccco2)c1C#N	-2	-2	-19	-5	x	-5	x	x
CCn1c(=O)c2cc(C(=O)NCC(OC)OC)sc2c2ccccc21	-5	7	7	-2	x	3	x	x
O=C1OC(c2ccc(Cl)cc2)=N/C1=C\C=C\c1ccco1	-2	-2	-7	-7	i	-4	x	x
O=C(O)c1cc(-c2ccc(Cl)cc2)n(-c2ccccc2)n1	-2	2	-2	-5	i	-8	x	x
N#Cc1c(-c2ccccc2)cc2nc3ccccc3n2c1N	1	-1	7	31*	x	14	-11	-14
COc1ccccc1CNC(=O)CS(=O)Cc1nc(-c2ccccc2C)oc1C (stereo unspecified)	-4	1	-12	73*	i	-3	-6	1
COc1ccc(NC(=O)c2c[nH]c(=O)n(-c3ccc(C)c(C)c3)c2=O)cc1OC	-2	-3	10	7	i	5	x	x
Cc1ccc(N2C(=O)C3C(C(=O)c4ccccc4)=NN(c4ccccc4)C3C2=O)cc1 (stereo unspecified)	-2	1	-9	7	i	18	x	x
CC1CCN(CCCNC(=O)COc2cc(=O)n(C)c3ccccc23)CC1	-2	2	18	38*	i	4	1	5
CCc1ccc(N2CCN(C(=O)N3CCOCC3)CC2)cc1	1	0	-13	24*	i	11	3	5
COc1ccc2c(c1)nc(N)n2Cc1ccccc1	-3	-3	10	7	i	4	x	x
